Assay results from ChEMBL document CHEMBL1817563, “Novel aminopeptidase N (APN/CD13) inhibitors derived from chloramphenicol amine” (Bioorg Med Chem, 2011).

Experiments:
Aminopeptidase N [1] = biological target: T1, Aminopeptidase N (Sus scrofa, UniProt P15145); assay: Inhibition of pig kidney microsomal APN assessed as hydrolysis of L-Leu-p-nitroanilide after 1 hr by spectrophotometry
T1 sequence (P15145 whole entry): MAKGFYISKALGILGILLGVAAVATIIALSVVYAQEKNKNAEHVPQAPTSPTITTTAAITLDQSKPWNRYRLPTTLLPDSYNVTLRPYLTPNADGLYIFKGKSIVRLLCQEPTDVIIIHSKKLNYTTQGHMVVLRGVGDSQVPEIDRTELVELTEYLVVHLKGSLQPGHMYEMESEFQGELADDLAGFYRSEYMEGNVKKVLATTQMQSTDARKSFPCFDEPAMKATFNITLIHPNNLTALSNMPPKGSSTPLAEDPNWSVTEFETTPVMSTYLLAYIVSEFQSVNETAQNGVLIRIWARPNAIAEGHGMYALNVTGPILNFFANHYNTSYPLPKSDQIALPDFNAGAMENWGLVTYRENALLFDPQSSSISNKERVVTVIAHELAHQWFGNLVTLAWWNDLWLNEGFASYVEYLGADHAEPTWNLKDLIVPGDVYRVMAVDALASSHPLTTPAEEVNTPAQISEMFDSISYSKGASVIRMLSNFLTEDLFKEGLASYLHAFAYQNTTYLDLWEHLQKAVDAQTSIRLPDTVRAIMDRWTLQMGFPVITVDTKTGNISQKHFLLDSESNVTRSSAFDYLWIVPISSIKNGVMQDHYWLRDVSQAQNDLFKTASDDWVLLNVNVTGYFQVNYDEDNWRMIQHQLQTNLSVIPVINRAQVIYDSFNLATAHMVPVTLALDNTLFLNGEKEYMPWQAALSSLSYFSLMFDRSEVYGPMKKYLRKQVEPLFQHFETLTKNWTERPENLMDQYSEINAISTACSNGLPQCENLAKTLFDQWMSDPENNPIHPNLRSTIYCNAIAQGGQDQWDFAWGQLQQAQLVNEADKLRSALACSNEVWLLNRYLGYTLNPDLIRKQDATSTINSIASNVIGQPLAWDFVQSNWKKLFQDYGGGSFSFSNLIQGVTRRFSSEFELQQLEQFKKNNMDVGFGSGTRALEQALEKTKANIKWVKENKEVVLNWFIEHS
Outline: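 Porcine kidney microsomal aminopeptidase in 50 mM PBS, pH 7.2, with L-Leu-p-nitroanilide as substrate. Incubated with a range of inhibitor concentrations at 37 °C. Triplicate experiments, reported as mean ± standard deviation.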

[2] = biological target: 72 kDa type IV collagenase (Homo sapiens, UniProt P08253); assay: Inhibition of human MMP-2 after 30 mins by spectrophotometry
Chain of 72 kDa type IV collagenase (P08253 whole entry): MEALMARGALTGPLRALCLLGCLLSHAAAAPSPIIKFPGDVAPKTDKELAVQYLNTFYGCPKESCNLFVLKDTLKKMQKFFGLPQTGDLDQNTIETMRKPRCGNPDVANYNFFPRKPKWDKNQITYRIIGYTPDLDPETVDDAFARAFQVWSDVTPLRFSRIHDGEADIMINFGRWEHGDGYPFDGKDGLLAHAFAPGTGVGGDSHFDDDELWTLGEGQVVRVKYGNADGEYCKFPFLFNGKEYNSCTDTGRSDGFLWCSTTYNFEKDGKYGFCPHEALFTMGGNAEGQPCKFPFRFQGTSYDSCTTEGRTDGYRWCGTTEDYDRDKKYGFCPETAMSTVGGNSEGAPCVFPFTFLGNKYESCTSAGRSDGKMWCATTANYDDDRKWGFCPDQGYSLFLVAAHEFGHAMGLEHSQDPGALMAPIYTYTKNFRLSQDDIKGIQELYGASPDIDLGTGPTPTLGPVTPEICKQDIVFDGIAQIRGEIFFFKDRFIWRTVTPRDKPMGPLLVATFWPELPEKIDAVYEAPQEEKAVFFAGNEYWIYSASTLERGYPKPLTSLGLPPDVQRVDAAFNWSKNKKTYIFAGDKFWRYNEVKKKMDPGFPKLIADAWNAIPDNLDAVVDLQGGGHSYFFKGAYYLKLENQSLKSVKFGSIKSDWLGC
Outline: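 MMP-2 was incubated with synthetic substrate and inhibitor in 50 mM sodium borate, pH 8.5, for 30 min at 37 °C. TNBS (0.03%, m/v) was then added for 20 min at room temperature. Absorbance was read at 450 nm. IC50 is the mean ± standard deviation of triplicate experiments.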

[3] = Selectivity ratio of IC50 for MMP-2 to IC50 for pig kidney microsomal APN
Aminopeptidase N [4] = biological target: Aminopeptidase N (Homo sapiens, UniProt P15144); assay: Inhibition of APN in human HL60 cells assessed as hydrolysis of L-Leu-p-nitroanilide by spectrophotometry; type: cell-based, HL-60
Chain of Aminopeptidase N (Homo sapiens, UniProt P15144) (P15144 whole entry): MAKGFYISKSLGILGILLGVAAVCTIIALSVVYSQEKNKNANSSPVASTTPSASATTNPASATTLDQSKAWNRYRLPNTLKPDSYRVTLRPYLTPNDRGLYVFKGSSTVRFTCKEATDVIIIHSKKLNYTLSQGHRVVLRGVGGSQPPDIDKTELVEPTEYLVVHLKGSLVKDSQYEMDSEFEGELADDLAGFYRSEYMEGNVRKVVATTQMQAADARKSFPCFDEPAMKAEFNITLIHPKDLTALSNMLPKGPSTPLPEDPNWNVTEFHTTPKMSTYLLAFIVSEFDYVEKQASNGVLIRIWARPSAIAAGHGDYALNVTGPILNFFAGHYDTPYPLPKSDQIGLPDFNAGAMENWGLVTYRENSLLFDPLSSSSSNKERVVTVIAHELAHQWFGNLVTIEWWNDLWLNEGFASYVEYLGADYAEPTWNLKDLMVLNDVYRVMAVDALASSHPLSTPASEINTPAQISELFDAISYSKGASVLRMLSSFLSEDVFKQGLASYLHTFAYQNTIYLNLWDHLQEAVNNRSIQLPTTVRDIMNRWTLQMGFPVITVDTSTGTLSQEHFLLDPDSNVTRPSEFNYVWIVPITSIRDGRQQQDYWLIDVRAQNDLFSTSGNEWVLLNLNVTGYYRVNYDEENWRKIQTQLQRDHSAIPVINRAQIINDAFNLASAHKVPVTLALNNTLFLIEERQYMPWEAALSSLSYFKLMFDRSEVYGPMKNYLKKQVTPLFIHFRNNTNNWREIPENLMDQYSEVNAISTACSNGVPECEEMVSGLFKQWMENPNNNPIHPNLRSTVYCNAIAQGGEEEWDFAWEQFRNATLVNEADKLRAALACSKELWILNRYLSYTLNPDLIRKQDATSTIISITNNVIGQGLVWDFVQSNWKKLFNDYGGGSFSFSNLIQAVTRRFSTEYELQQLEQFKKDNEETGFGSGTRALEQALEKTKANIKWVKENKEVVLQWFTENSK
Outline: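 Intact HL-60 cells suspended in PBS (1×10^5/well) served as the enzyme source, with L-Leu-p-nitroanilide as substrate. Cells were incubated at 37 °C with a range of inhibitor concentrations. Values are means of three independent experiments.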

HL-60 = assay: Antiproliferative activity against human HL60 cells expressing high levels of APN after 48 hrs by MTT assay; type: functional, cell-based; conditions: HL-60, 48 h
Outline: (§1)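 Cells kept in RPMI1640 plus 10% FBS at 37 °C, 5% CO2. Seeded 1×10^4/well and grown 4 h before inhibitors were added over a range of concentrations. After 48 h exposure, MTT (0.5 mg/mL) was added and the formazan dissolved in DMSO. Read-out was OD at 570 nm.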

MDA-MB-231 = assay: Antiproliferative activity against human MDA-MB-231 cells expressing low levels of APN after 48 hrs by MTT assay; type: functional, cell-based; conditions: MDA-MB-231, 48 h; outline: as §1

SMILES | IC50 (Aminopeptidase N [1]) [µM] | IC50 [2] [µM] | Ratio IC50 [3] | IC50 (Aminopeptidase N [4]) [µM] | IC50 (HL-60) [µM] | IC50 (MDA-MB-231) [µM]
NC[C@H](N)[C@@H](O)c1ccc([N+](=O)[O-])cc1 | 894 | > 1000 | > 1.1 |  |  | 
CC(C)C[C@H](N)C(=O)N[C@H](Cc1ccccc1)C(=O)NC[C@H](N)[C@@H](O)c1ccc([N+](=O)[O-])cc1 | 9.4 | 173 | 19.2 | 290 | 2150 | 1320
CC(C)C[C@H](NC(=O)[C@H](N)Cc1ccccc1)C(=O)NC[C@H](N)[C@@H](O)c1ccc([N+](=O)[O-])cc1 | 74.7 | 106 | 1.4 |  |  | 
N[C@H](Cc1ccccc1)C(=O)N[C@H](Cc1ccccc1)C(=O)NC[C@H](N)[C@@H](O)c1ccc([N+](=O)[O-])cc1 | 134 | 44.1 | 0.3 |  |  | 
N[C@@H](Cc1ccc(O)cc1)C(=O)NC[C@H](N)[C@@H](O)c1ccc(I)cc1 | 21.6 | 42.2 | 2 |  |  | 
N[C@H](Cc1ccccc1)C(=O)NC[C@H](O)C(=O)NC[C@H](N)[C@@H](O)c1ccc([N+](=O)[O-])cc1 | 17.6 | 109 | 6.1 | 616 | 3150 | 7320
N[C@H](Cc1ccccc1)C(=O)N[C@@H](CO)C(=O)NC[C@H](N)[C@@H](O)c1ccc([N+](=O)[O-])cc1 | 21.6 | 110 | 5 |  |  | 
NC[C@H](O)C(=O)N[C@H](Cc1ccccc1)C(=O)NC[C@H](N)[C@@H](O)c1ccc([N+](=O)[O-])cc1 | 6.5 | 40.6 | 6.3 | 66.3 | 2040 | 4130
N[C@H](Cc1ccccc1)C(=O)N[C@H](Cc1ccccc1)C(=O)NC[C@H](N)[C@@H](O)c1ccc(I)cc1 | > 1000 | 107 | < 0.1 |  |  | 
CC(C)C[C@H](NC(=O)[C@H](N)Cc1ccccc1)C(=O)NC[C@H](N)[C@@H](O)c1ccc(I)cc1 | 105 | 52.7 | 0.5 |  |  | 
N[C@@H](Cc1ccc(O)cc1)C(=O)NC[C@H](N)[C@@H](O)c1ccc([N+](=O)[O-])cc1 | 39.2 | 61.3 | 1.6 |  |  | 
CC(C)C[C@H](NC(=O)[C@@H](O)[C@H](N)Cc1ccccc1)C(=O)O [UBENIMEX] |  | 120 |  |  |  | 5080
Nc1ccc([C@H](O)[C@@H](N)CNC(=O)[C@@H](Cc2ccccc2)NC(=O)[C@H](N)Cc2ccccc2)cc1 | 30.6 | 40.4 | 1.3 |  |  | 
N[C@H](Cc1ccccc1)C(=O)NC[C@H](N)[C@@H](O)c1ccc([N+](=O)[O-])cc1 | 42.2 | 67.4 | 1.6 |  |  | 
N[C@@H](CNC(=O)[C@@H]1Cc2ccc(O)cc2CN1)[C@@H](O)c1ccc([N+](=O)[O-])cc1 | 441 | > 1000 | > 2.3 |  |  | 

The remaining lines, values ahead:

IC50 (Aminopeptidase N [1]) [µM] | IC50 [2] [µM] | Ratio IC50 [3] | IC50 (Aminopeptidase N [4]) [µM] | IC50 (HL-60) [µM] | IC50 (MDA-MB-231) [µM] | SMILES
6.1 | 134 | 22.3 | 39.4 | 1340 | 3650 | CC(C)C[C@H](N)C(=O)N[C@H](Cc1ccccc1)C(=O)NC[C@H](N)[C@@H](O)c1ccc(N)cc1
114 | 111 | 1 |  |  |  | Nc1ccc([C@H](O)[C@@H](N)CNC(=O)[C@@H](N)Cc2ccc(O)cc2)cc1
63.2 | 119 | 1.9 |  |  |  | CC(C)C[C@H](N)C(=O)NC[C@H](N)[C@@H](O)c1ccc(N)cc1
423 | 331 | 0.8 |  |  |  | N[C@@H](CO)C(=O)NC[C@H](N)[C@@H](O)c1ccc([N+](=O)[O-])cc1
31.6 | 94 | 3 |  |  |  | CC(C)C[C@H](NC(=O)[C@H](N)Cc1ccccc1)C(=O)NC[C@H](N)[C@@H](O)c1ccc(N)cc1
30.6 | 120 | 3.9 |  |  |  | CC(C)C[C@H](N)C(=O)NC[C@H](N)[C@@H](O)c1ccc(I)cc1
11.3 | 86.6 | 7.7 |  |  |  | CC(C)C[C@H](N)C(=O)N[C@H](Cc1ccccc1)C(=O)NC[C@H](N)[C@@H](O)c1ccc(I)cc1
136 | 157 | 1.2 |  |  |  | NCCCC[C@H](N)C(=O)NC[C@H](N)[C@@H](O)c1ccc(N)cc1
164 | 100 |  |  |  |  | NC[C@H](O)C(=O)NC[C@H](N)[C@@H](O)c1ccc([N+](=O)[O-])cc1
12.4 | 152 | 12.7 | 248 | 2320 | 4220 | N[C@@H](CS)C(=O)NC[C@H](N)[C@@H](O)c1ccc([N+](=O)[O-])cc1
19.6 | 83.9 | 4.2 |  |  |  | CC(C)C[C@H](NC(=O)[C@@H](O)CN)C(=O)NC[C@H](N)[C@@H](O)c1ccc([N+](=O)[O-])cc1
80.6 | 143 | 1.8 |  |  |  | CC(C)C[C@H](N)C(=O)NC[C@H](N)[C@@H](O)c1ccc([N+](=O)[O-])cc1
50.1 | 84.3 | 1.7 |  |  |  | NCCCC[C@H](N)C(=O)NC[C@H](N)[C@@H](O)c1ccc([N+](=O)[O-])cc1
141 | 149 | 1.1 |  |  |  | Nc1ccc([C@H](O)[C@@H](N)CNC(=O)[C@H](N)Cc2ccccc2)cc1
